# Measured values taken from ChEMBL document CHEMBL4145674, “Discovery of 3-Benzyl-1-( trans-4-((5-cyanopyridin-2-yl)amino)cyclohexyl)-1-arylurea Derivatives as Novel and Selective Cyclin-Dependent Kinase 12 (CDK12) Inhibitors” (J Med Chem, 2018).
# Active and inactive are the calls of the source. The calls are words filed in the database; no cut-off is given here.
# Experiments:
# CDK9/cyclin T1 = CDK9/cyclin T1 (Homo sapiens, UniProt P50750); format: protein-complex assay
# [1] = Partition coefficient between 1-octanol and aqueous buffer, log D of the compound at pH 7.4 buffer by chromatography; format: physicochemical; conditions: 1-octanol/aqueous buffer
# Procedure, shortened: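 log D as octanol/buffer partition at pH 7.4, determined chromatographically.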
# CDK2/Cyclin A2 = CDK2/Cyclin A2 (Homo sapiens, UniProt P24941); assay: Inhibition of GST-tagged human CDK2/CCNA2 (04 to 103 residues) pre-incubated for 5 mins before addition of histone H1 substrate and [gamma-33P]ATP and measured after 20 mins by radiometric assay; format: protein-complex assay
# Procedure, shortened: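 GST-CDK2/CCNA2 at 1.8 mU/well in 25 mM HEPES pH 7.5, 10 mM Mg acetate, 1 mM DTT. Compound and enzyme together 5 min at room temperature before ATP start. Final levels: histone H1 1 μg/well, [γ-33P]ATP 500 nM. Reaction 20 min at room temperature, stopped with 10% TCA. Filter capture, phosphoric acid wash, scintillation counting. IC50 reported.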
# [2] = Solubility in aqueous buffer solution at pH 6.8 by UV absorbance spectroscopy; format: physicochemical
# Procedure, shortened: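 Compound in DMSO spiked into aqueous buffer pH 6.8 and incubated. Precipitate removed by filtration, dissolved compound quantified by UV absorbance of the filtrate.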
# CDK12/Cyclin K = CDK12/Cyclin K (Homo sapiens, UniProt Q9NYV4); assay: Inhibition of N-terminal FLAG-tagged human full-length CDK12 (1 to 1490 residues)/N-terminal His-tagged CycK (1 to 580 residues) expressed in Sf9 cells assessed as reduction in ATP-dependent ULight-4E-BP1 (Thr37/Thr46) substrate peptide phosphorylation pre-incubated for 60 mins by LANCE Ultra assay
# Chain of CDK12/Cyclin K (O75909 whole entry, the tested form may be a part): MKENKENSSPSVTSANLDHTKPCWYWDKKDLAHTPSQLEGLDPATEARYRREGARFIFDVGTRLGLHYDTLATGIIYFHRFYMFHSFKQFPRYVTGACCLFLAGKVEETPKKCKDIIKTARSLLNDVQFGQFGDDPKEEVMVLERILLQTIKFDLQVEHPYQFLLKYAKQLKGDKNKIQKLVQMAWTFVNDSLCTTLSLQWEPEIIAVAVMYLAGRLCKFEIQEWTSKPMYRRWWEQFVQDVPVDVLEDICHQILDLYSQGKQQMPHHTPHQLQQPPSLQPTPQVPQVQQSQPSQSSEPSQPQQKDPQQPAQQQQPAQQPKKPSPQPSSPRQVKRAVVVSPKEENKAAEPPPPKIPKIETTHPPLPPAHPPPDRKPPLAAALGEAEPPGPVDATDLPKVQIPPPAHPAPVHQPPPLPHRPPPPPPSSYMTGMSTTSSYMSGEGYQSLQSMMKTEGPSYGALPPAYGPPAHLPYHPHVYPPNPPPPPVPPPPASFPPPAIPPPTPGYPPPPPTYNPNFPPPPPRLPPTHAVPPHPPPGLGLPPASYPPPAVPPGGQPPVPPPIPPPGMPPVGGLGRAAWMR
# Chain of CDK12/Cyclin K (Q9NYV4 whole entry, the tested form may be a part): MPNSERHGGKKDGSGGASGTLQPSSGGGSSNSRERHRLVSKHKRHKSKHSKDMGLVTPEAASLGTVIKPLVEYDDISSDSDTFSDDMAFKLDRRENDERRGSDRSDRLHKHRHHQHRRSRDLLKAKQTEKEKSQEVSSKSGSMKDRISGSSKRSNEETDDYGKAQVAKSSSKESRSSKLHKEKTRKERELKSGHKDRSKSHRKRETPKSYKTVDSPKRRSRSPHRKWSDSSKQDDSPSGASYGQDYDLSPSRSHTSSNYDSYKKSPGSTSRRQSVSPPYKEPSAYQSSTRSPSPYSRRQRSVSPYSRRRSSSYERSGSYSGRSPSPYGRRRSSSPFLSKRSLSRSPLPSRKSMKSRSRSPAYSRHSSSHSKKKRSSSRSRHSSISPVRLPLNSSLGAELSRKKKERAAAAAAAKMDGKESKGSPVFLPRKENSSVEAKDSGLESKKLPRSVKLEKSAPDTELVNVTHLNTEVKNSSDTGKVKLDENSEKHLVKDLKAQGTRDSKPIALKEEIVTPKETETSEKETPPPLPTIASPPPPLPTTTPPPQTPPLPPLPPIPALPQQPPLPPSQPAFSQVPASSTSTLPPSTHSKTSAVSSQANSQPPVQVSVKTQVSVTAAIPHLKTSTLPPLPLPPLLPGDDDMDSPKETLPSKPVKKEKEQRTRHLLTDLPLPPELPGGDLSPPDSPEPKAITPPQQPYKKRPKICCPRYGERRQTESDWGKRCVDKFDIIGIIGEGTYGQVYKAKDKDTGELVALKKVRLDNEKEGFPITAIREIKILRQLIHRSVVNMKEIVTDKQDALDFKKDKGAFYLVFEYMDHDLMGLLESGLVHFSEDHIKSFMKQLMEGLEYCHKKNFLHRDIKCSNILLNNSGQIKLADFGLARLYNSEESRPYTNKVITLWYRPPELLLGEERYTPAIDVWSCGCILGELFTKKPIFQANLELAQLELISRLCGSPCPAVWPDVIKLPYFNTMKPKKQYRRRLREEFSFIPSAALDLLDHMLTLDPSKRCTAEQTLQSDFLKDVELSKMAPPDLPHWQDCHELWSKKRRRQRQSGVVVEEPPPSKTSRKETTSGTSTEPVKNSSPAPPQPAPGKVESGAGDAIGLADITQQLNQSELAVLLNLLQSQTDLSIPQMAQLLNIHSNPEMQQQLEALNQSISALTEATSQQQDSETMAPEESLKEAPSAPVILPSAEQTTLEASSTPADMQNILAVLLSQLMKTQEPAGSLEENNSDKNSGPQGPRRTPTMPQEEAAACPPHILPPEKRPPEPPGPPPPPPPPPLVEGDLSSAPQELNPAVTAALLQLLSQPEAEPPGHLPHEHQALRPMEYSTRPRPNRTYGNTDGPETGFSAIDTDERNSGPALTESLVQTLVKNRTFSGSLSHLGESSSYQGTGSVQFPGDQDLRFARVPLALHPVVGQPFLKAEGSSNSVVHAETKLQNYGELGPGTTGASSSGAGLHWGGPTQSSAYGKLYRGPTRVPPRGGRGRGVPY
# [3] = Permeability of the compound at 10 umol/L incubated for 3 hrs by LC/MS/MS detection based PAMPA method; format: ADME; conditions: read-out: permeability
# Procedure, shortened: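 PAMPA: donor buffer pH 7.4 holding 10 μmol/L compound; acceptor filter coated with GIT-0 lipid, acceptor sink buffer. 3 h at room temperature. Compound in donor and acceptor wells quantified by LC/MS/MS.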
# CDK8/Cyclin C = CDK8/Cyclin C (Homo sapiens, UniProt P49336); assay: Inhibition of GST-tagged human CDK8/CycC (04 to 109 residues) using kinase tracer 236 probe incubated for 60 mins by TR-FRET assay; format: protein-complex assay
# Chain of CDK8/Cyclin C (P49336 whole entry, the tested form may be a part): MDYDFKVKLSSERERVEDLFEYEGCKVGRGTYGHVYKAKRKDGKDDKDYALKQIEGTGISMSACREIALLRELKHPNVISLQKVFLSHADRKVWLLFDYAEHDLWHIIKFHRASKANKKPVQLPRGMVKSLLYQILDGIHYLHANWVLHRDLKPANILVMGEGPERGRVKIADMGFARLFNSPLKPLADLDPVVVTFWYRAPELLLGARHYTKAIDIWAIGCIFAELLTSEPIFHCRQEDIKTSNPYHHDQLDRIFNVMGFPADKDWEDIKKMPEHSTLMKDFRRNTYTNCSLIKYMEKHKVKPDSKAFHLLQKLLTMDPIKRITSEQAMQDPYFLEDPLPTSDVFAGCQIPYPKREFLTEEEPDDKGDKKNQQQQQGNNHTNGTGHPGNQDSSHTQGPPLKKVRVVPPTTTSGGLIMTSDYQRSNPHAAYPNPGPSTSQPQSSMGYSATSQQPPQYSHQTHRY
# Chain of CDK8/Cyclin C (P24863 whole entry, further chain, the tested form may be a part): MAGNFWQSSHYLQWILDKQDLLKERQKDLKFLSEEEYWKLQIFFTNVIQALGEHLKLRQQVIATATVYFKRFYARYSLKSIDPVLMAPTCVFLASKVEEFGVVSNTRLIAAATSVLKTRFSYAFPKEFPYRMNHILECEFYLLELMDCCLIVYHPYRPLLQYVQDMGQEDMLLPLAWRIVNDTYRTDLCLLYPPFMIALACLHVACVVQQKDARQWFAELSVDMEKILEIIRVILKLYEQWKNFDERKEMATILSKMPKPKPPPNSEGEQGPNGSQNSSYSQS
# CDK7/Cyclin H/MNAT1 = CDK7/Cyclin H/MNAT1 (Homo sapiens, UniProt P50613)
# Chain of CDK7/Cyclin H/MNAT1 (P51946 whole entry): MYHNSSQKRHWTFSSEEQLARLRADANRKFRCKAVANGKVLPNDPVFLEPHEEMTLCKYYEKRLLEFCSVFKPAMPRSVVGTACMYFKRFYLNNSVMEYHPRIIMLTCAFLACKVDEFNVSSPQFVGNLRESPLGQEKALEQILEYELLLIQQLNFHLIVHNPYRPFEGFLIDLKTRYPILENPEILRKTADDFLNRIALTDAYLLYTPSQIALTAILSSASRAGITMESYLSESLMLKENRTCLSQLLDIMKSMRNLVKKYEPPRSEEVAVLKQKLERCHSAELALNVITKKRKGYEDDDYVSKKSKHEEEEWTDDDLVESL
# Chain of CDK7/Cyclin H/MNAT1 (P50613 whole entry): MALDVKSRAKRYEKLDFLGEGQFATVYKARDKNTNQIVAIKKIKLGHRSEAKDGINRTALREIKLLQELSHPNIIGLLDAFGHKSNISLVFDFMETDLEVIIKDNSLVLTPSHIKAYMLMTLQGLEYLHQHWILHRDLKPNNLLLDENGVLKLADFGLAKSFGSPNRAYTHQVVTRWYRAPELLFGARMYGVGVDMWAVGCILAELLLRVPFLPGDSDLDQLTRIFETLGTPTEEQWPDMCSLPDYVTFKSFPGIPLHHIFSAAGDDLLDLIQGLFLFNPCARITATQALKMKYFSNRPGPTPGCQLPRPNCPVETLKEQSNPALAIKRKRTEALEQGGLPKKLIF
# Chain of CDK7/Cyclin H/MNAT1 (P51948 whole entry, further chain): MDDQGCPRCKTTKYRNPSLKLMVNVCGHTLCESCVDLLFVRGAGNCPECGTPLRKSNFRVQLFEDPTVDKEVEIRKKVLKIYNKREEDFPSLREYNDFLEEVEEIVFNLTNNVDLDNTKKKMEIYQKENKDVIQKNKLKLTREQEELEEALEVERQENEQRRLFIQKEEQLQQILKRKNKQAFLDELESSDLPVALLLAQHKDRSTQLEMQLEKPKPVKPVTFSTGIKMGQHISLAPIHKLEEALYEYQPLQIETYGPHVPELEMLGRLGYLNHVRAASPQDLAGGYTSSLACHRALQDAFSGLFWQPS
# [4] = target: Cyclin-dependent kinase 12 (Homo sapiens, UniProt Q9NYV4); assay: Time dependent inhibition of human CDK12 incubated for 0 to 5 hrs using ULight-4E-BP1 (Thr37/Thr46) substrate by LANCE system based assay
# Chain of Cyclin-dependent kinase 12 (Q9NYV4 whole entry, looked up, the tested form may be a part): as the sequence (Q9NYV4 whole entry, the tested form may be a part) above
# Homo sapiens = species: Homo sapiens; assay: Selectivity index, ratio of IC50 for inhibition of GST-tagged human CDK2/CCNA2 (04 to 103 residues) to IC50 for inhibition of N-terminal FLAG-tagged human full-length CDK12 (1 to 1490 residues)/N-terminal His-tagged CycK (1 to 580 residues) expressed in Sf9 cells
# Procedure, shortened: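 Ratio of two IC50s. CDK2/CCNA2: radiometric assay, 1.8 mU/well enzyme, histone H1 (1 μg/well), 500 nM [γ-33P]ATP, 5 min compound preincubation, 20 min at room temperature, TCA stop, filter-bound counts. In-house CDK12/CycK (30 nM): LANCE TR-FRET, ULight-4E-BP1 peptide 150 nM, ATP 10 μM, HEPES pH 7.5, 60 min preincubation, EDTA/Eu-antibody stop.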
# [5] = target: T1, Dual specificity tyrosine-phosphorylation-regulated kinase 2 (Homo sapiens) (UniProt Q92630); assay: Inhibition of N-terminal GST tagged recombinant full-length human DYRK2 expressed in Escherichia coli at 1 uM
# T1 sequence (whole entry): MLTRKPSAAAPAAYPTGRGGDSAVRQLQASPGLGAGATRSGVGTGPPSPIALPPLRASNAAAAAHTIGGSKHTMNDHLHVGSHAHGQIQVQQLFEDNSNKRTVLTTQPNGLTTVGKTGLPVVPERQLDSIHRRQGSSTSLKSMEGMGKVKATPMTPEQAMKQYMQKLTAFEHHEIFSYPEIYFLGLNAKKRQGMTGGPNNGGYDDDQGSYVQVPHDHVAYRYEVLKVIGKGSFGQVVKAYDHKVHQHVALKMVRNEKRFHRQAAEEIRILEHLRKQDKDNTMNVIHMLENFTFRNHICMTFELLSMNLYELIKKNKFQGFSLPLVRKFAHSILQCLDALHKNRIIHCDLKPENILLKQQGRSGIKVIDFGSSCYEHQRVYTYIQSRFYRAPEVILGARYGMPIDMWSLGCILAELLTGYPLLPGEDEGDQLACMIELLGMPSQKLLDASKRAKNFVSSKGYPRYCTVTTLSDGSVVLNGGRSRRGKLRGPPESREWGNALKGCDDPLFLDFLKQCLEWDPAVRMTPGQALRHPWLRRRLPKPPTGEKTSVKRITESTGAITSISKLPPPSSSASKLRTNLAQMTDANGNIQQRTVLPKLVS
# [6] = target: T2, Serine/threonine-protein kinase TAO1 (Homo sapiens) (UniProt Q7L7X3); assay: Inhibition of N-terminal GST tagged recombinant human TAOK1 (1 to 314 residues) expressed in baculovirus infected Sf9 cells at 1 uM
# T2 sequence (whole entry): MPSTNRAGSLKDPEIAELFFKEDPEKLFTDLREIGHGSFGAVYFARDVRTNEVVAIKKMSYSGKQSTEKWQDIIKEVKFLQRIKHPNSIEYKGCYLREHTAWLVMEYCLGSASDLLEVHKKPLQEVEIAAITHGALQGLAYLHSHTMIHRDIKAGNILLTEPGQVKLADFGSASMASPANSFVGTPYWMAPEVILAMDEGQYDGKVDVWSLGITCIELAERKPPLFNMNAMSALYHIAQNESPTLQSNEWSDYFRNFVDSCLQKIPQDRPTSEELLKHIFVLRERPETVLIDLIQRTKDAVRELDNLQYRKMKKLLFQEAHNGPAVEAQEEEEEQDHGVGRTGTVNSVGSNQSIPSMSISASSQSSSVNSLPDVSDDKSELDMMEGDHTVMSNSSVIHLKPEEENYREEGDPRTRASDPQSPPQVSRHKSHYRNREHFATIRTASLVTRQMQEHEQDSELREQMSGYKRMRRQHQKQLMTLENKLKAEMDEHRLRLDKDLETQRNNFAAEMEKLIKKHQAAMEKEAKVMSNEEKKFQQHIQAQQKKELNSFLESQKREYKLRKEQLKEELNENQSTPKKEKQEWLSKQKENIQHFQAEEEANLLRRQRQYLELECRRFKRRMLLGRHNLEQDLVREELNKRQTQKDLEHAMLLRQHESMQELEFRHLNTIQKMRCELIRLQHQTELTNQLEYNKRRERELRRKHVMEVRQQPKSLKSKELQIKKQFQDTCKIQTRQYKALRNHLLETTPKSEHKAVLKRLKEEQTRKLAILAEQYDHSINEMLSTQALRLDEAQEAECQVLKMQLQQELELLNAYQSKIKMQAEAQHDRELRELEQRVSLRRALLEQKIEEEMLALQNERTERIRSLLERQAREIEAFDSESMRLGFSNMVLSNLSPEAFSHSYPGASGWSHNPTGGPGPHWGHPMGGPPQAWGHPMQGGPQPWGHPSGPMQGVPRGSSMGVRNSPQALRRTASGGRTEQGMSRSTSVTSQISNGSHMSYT
# [7] = target: STE20/SPS1-related proline-alanine-rich protein kinase (Homo sapiens) (UniProt Q9UEW8); assay: Inhibition of N-terminal His tagged recombinant full-length human STK39 expressed in baculovirus infected Sf9 cells at 1 uM
# SK-BR-3 = assay: Growth inhibition of human SK-BR-3 cells incubated for 72 hrs by cell-titer-Glo luminescent cell viability assay; format: functional; conditions: SK-BR-3, 72 h
# Procedure, shortened: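 SK-BR-3 (ATCC) kept in medium with 10% FBS, penicillin and streptomycin, subcultured every 3 days. 3 × 10^3 cells seeded, left overnight, then compound diluted in culture medium added. Viability by CellTiter-Glo luminescence after 72 h.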
# Chain of CDK9/cyclin T1 (O60563 whole entry): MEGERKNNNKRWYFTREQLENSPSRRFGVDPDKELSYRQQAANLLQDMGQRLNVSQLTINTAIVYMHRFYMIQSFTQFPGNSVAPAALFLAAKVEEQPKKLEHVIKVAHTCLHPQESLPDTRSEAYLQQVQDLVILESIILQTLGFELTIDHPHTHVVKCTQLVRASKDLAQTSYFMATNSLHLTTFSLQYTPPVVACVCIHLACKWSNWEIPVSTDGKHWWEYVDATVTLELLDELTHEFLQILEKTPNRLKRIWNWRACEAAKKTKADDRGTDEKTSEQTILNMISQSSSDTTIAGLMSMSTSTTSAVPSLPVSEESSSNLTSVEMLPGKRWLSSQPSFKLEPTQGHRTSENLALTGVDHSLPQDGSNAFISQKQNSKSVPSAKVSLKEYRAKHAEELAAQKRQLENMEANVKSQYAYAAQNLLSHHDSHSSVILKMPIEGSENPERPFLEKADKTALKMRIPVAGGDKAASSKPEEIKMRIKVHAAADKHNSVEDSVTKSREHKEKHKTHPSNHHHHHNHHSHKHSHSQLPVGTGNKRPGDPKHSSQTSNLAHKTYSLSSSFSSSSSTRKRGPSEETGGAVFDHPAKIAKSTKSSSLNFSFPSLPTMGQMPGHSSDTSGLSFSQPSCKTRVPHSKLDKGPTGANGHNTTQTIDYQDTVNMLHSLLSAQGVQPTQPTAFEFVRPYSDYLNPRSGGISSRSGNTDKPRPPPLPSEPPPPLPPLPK
# Chain of CDK9/cyclin T1 (P50750 whole entry): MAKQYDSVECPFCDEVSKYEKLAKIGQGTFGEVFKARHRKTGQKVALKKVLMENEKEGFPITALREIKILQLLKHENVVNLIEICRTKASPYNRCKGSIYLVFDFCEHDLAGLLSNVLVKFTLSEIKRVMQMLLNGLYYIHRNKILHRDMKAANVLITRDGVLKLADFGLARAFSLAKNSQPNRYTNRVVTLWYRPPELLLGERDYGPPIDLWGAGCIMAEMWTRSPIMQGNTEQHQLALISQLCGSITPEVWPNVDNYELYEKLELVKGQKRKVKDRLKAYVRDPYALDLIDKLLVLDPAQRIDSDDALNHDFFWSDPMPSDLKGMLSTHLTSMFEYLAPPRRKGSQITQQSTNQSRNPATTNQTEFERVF
Structure (SMILES),IC50 (CDK2/Cyclin A2),IC50 (CDK12/Cyclin K),further results
Cn1ccc(-c2ccc(N(C(=O)NCc3ccccc3)[C@H]3CC[C@H](Nc4ccc(C#N)cn4)CC3)cc2)cc1=O,> 100000 nM,44 nM,"IC50 (CDK9/cyclin T1): > 30000 nM; chromatographic logD [1]: 2.3; solubility [2]: < 0.08 µg/mL; Papp at 3 h, 10 µM [3]: 24.7 ×10⁻⁶ cm/s"
Cn1cc(-c2ccc(N(C(=O)NCC3CCCCC3)[C@H]3CC[C@H](Nc4ccc(C#N)cn4)CC3)cc2)cn1,> 100000 nM,99 nM,
Cn1cc(-c2ccc(N(C(=O)CCc3ccccc3)[C@H]3CC[C@H](Nc4ccc(C#N)cn4)CC3)cc2)cn1,2900 nM,160 nM,
Cn1cccc(-c2ccc(N(C(=O)NCc3ccccc3)[C@H]3CC[C@H](Nc4ccc(C#N)cn4)CC3)cc2)c1=O,18000 nM,250 nM,IC50 (CDK9/cyclin T1): 15000 nM; chromatographic logD [1]: 2.7; solubility [2]: 4.7 µg/mL
Cn1cc(-c2ccc(S(=O)(=O)N3CCC(Nc4ccc(C#N)cn4)CC3)cc2)cn1,10 nM,360 nM,IC50 (CDK9/cyclin T1): > 30000 nM; IC50 (CDK8/Cyclin C): > 10000 nM; IC50 (CDK7/Cyclin H/MNAT1): > 10000 nM
Cn1cc(-c2ccc(N(C(=O)OCc3ccccc3)[C@H]3CC[C@H](Nc4ccc(C#N)cn4)CC3)cc2)cn1,2500 nM,640 nM,
Cn1cc(-c2ccc(S(=O)(=O)N3CCC(Nc4ccc(C#N)cc4)CC3)cc2)cn1,,> 30000 nM,
Cn1cc(-c2ccc(S(=O)(=O)N3CCC(Nc4cc(C#N)ccn4)CC3)cc2)cn1,32 nM,> 30000 nM,
Cn1c(-c2ccc(N(C(=O)NCc3ccccc3)[C@H]3CC[C@H](Nc4ccc(C#N)cn4)CC3)cc2)cccc1=O,27000 nM,310 nM,IC50 (CDK9/cyclin T1): > 30000 nM; chromatographic logD [1]: 2.6; solubility [2]: < 0.09 µg/mL
Cn1cc(-c2ccc(S(=O)(=O)N3CCC(Nc4ccccn4)CC3)cc2)cn1,1200 nM,> 30000 nM,
Cn1cc(-c2ccc(CN3CCC(Nc4ccc(C#N)cn4)CC3)cc2)cn1,,16000 nM,
Cn1cc(-c2ccc(S(=O)(=O)N3CCC(Nc4cccc(C#N)n4)CC3)cc2)cn1,46000 nM,> 30000 nM,
N#Cc1ccc(N[C@H]2CC[C@H](N(C(=O)NCc3ccccc3)c3ccccc3)CC2)nc1,56000 nM,63 nM,IC50 (CDK9/cyclin T1): > 30000 nM; chromatographic logD [1]: 3.3; solubility [2]: 4 µg/mL
Cn1cc(-c2ccc(N([C@H]3CC[C@H](Nc4ccc(C#N)cn4)CC3)S(C)(=O)=O)cc2)cn1,31 nM,110 nM,
N#Cc1ccc(N[C@H]2CC[C@H](N(C(=O)NCc3ccccc3)c3ccc(-c4cccnc4)cc3)CC2)nc1,> 100000 nM,59 nM,"IC50 (CDK9/cyclin T1): > 30000 nM; chromatographic logD [1]: 3; solubility [2]: 0.67 µg/mL; Papp at 3 h, 10 µM [3]: 28 ×10⁻⁶ cm/s"
CC(=O)N(c1ccc(-c2cnn(C)c2)cc1)[C@H]1CC[C@H](Nc2ccc(C#N)cn2)CC1,470 nM,130 nM,
CN(C)C/C=C/C(=O)Nc1ccc(C(=O)N2CCC[C@@H](Nc3ncc(Cl)c(-c4c[nH]c5ccccc45)n3)C2)cc1,,,TDI [4]: Active
Cn1cc(-c2ccc(N(C(=O)NCc3ccccc3)[C@H]3CC[C@H](Nc4ccc(C#N)cn4)CC3)cc2)cn1,> 100000 nM,63 nM,"Ratio IC50 (Homo sapiens): > 800; IC50 (CDK9/cyclin T1): > 30000 nM; chromatographic logD [1]: 2.8; solubility [2]: 0.33 µg/mL; Papp at 3 h, 10 µM [3]: 28.8 ×10⁻⁶ cm/s"
CC(=O)N(c1ccc(-c2cnn(C)c2)cc1)[C@H]1CC[C@H](Nc2ncc3ccccc3n2)CC1,24 nM,13 nM,
Cn1cc(-c2ccc(C(=O)N3CCC(Nc4ccc(C#N)cn4)CC3)cc2)cn1,,23000 nM,
CN(c1ccc(C#N)cn1)C1CCN(S(=O)(=O)c2ccc(-c3cnn(C)c3)cc2)CC1,68000 nM,> 30000 nM,
Cn1cc(-c2ccc(N[C@H]3CC[C@H](Nc4ccc(C#N)cn4)CC3)cc2)cn1,9800 nM,8600 nM,
COC(=O)N(c1ccc(-c2cnn(C)c2)cc1)[C@H]1CC[C@H](Nc2ccc(C#N)cn2)CC1,1600 nM,200 nM,
Cn1cc(-c2ccc(N(C(=O)NCc3ccccc3)[C@H]3CC[C@H](Nc4ccc(C#N)cn4)CC3)cc2)ccc1=O,,,"IC50 (CDK9/cyclin T1): 16000 nM; TDI [4]: inactive; chromatographic logD [1]: 2.4; inhibition [5]: > 80%; solubility [2]: 7.7 µg/mL; IC50 (CDK8/Cyclin C): > 10000 nM; inhibition [6]: > 80%; inhibition [7]: > 80%; IC50 (CDK7/Cyclin H/MNAT1): > 10000 nM; Papp at 3 h, 10 µM [3]: 27.3 ×10⁻⁶ cm/s; GI50 (SK-BR-3): 800 nM"
COc1ccc(NC2CCN(S(=O)(=O)c3ccc(-c4cnn(C)c4)cc3)CC2)nc1,21000 nM,> 30000 nM,
Cn1cc(-c2ccc(S(=O)(=O)N3CCC(Nc4ccc(C(F)(F)F)cn4)CC3)cc2)cn1,5.8 nM,1800 nM,
CC(=O)N(c1ccc(-c2cnn(C)c2)cc1)[C@H]1CC[C@@H](Nc2ccc(C#N)cn2)CC1,> 100000 nM,> 30000 nM,
CCNC(=O)N(c1ccc(-c2cnn(C)c2)cc1)[C@H]1CC[C@H](Nc2ccc(C#N)cn2)CC1,4800 nM,460 nM,
